Assay results reported in publication PMC3220747 (ACS chemical biology, 2011).
“Also recorded” adds a separate entry of the source. Like-named read-outs stand apart in the source and are kept apart here. Each block holds one compound with its values, some of them ahead of it.

Legend:
[1] = target: uPAR·uPA interaction (uPAR binding to uPAATF) (Homo sapiens, UniProt Q03405); experiment: Microtiter-based ELISA, uPAR binding to immobilized uPAATF; details: for activity in the ELISA at single concentration: 50 μM; for concentration-dependent inhibition of uPAR binding to uPAATF (ELISA): serial dilutions
Method in brief: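 Microtiter wells coated with uPAATF (purified by SP Sepharose […] exchange). Blocking used a 1:1 mix of Superblock in PBS with 0.04 M NaH₂PO₄/0.3 M NaCl buffer. uPAR binding was tested against serial dilutions of test compound. After incubation and washes, bound uPAR was detected with biotinylated antibody uPA1310 in 1% BSA/PBS for 1–2 h.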

[2] = target: uPA binding to uPAR of MDA-MB-231 tumor cells (Homo sapiens, UniProt Q03405); experiment: Immunofluorescence imaging of cell surface uPA and uPAR; format: cell-based
MDA-MB-231 cells [3] = experiment: Cytotoxicity / cell proliferation; format: cell-based, human
Method in brief: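 MDA-MB-231 cells were exposed to test compound at the same concentrations and for the same incubation time as the transwell motility assay. MTT was added 2 h before measurement.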

MDA-MB-231 cells [4] = experiment: Invasion assay; format: cell-based, human; details: for number of cells able to invade through the membrane: MDA-MB-231, increasing concentration
Method in brief: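 Insert undersides were coated overnight at 4°C with 30 ng μl⁻¹ fibronectin, and filters were equilibrated 2 h in serum-free medium. Cells serum-starved 4 h were seeded at 5×10⁴ in 0.1% FBS medium with compound in the upper chamber, with 10% FBS medium plus compound or DMSO below. After 16 h at 37°C, 5% CO₂, filters were methanol-fixed and hematoxylin-stained. Invaded cells were counted in ten 200× fields.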

[5] = tested on: MDA-MB-231 cells lacking uPAR; experiment: Invasion assay with siRNA knockdown of uPAR; format: cell-based, human; details: MDA-MB-231 with siRNA knockdown of uPAR
Method in brief: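 Cells were transfected with uPAR siRNA, control siRNA or transfection reagent alone. After 48 h, knockdown was checked by immunoblot: 20 µg lysate on 12% SDS-PAGE, anti-uPAR probe, actin as loading control. Invasion without or with test compound then used fibronectin-coated transwells, with 0.1% FBS medium above and 10% FBS below, for 16 h at 37°C. Invaded cells were counted.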

MDA-MB-231 cells [6] = experiment: Adhesion assay; format: cell-based, human
Method in brief: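 Wells coated overnight at 4°C with fibronectin (15 ng μl⁻¹) or vitronectin, then blocked 1 h with 0.5% BSA/PBS. Cells were serum-starved 3 h, trypsinized, and held at 2.5×10⁵ cells ml⁻¹ in 0.1% FBS DMEM with test compound or DMSO for 90 min at 37°C. After three PBS washes, remaining adherent cells were quantified by MTT.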

MDA-MB-231 cells [7] = experiment: Wound healing assay; format: cell-based, human; details: MDA-MB-231, 16 h
Method in brief: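 Confluent MDA-MB-231 monolayers were scratched with a pipette tip, washed, and cultured in complete medium containing test compound. The gap between wound edges was measured in three random regions immediately after wounding and at 16 h.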

uPAR [8] = target: T1, uPAR (Homo sapiens, UniProt Q03405); experiment: Fluorescence polarization; format: binding
uPAR [9] = target: T1, uPAR; experiment: Direct binding of IPR-456 to uPAR by FP; details: 10 μM GFD
MDA-MB-231 cells [10] = experiment: Transwell; format: cell-based, human
Method in brief: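 Wells were fibronectin-coated (30 ng μL⁻¹, 4°C overnight). Cells serum-starved 4 h were seeded at 5×10⁴ in 0.1% FBS medium with compound or DMSO in the upper chamber, with 10% FBS RPMI-1640 plus compound or 1% DMSO below, for 8 h at 37°C. Non-migrated cells were scraped off; filters were methanol-fixed 30 min and hematoxylin-stained 1 h. Cells in ten 200× fields were counted and averaged over three independent experiments.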

[11] = target: uPAR·uPA interaction (suPAR277 and uPAATF) (Homo sapiens, UniProt Q03405); experiment: Surface plasmon resonance; format: binding; details: for SPR response with increasing concentration of compound: 5 to 100 μM
Method in brief: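 uPA amino-terminal fragment was amine-coupled to a CM5 chip at about 100 RU. Soluble uPAR (residues 1–277, expressed in Drosophila S2 cells) was injected with or without test compound (5–100 μM final, 5% DMSO) in HBS-EP plus 5% DMSO. Flow was 20 μL min⁻¹, with 180 s association and 90 s dissociation, and 5 mM HCl regeneration. DMSO-only protein controls were interleaved. IC50 was estimated from the plots.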

[12] = read-out: IC50, inhibition of uPAATF binding to uPAR (ELISA)

Chain of uPA binding to uPAR of MDA-MB-231 tumor cells (Q03405 23-305 limits assumed): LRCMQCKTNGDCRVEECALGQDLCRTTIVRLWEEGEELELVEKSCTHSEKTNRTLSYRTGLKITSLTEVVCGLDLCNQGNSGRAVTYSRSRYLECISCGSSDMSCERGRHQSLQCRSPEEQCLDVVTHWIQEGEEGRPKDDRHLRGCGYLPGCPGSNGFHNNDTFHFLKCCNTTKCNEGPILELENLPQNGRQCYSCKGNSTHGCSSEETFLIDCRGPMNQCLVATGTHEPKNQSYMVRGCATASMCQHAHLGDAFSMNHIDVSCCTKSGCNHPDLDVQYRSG
T1 sequence (Q03405 23-299): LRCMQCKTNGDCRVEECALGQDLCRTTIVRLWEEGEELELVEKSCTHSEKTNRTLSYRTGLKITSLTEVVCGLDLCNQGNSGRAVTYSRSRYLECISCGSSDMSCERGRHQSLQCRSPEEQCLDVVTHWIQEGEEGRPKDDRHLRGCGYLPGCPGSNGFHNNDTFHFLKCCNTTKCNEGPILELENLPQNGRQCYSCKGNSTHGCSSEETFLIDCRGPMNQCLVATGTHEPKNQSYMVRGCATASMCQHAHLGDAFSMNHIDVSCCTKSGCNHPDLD
Chain of uPAR·uPA interaction (uPAR binding to uPAATF) (Q03405 23-299): as above
Chain of uPAR·uPA interaction (suPAR277 and uPAATF) (Q03405 23-299): as above

SMILES: CC1CCN(c2cc(Nc3ccc(C(=O)O)cc3)c3c4c(onc24)-c2ccccc2C3=O)CC1 [IPR-808]
activity in the ELISA at single concentration [1]: strong activity
IC50 [1, 12]: 30 µM
concentration-dependent inhibition of uPAR binding to uPAATF (ELISA) [1]: concentration-dependent inhibition

IC50 [2]: 8 µM
Ki (uPAR [8]): 0.14 µM
inhibition / binding in initial FP screen (uPAR [8]; single concentration of 50 μM): highest inhibition
SMILES: CC1CC(C)CN(c2cc(Nc3ccccc3C(=O)O)c3c4c(onc24)-c2ccccc2C3=O)C1 (stereo not shown) [IPR-456, 2-((3-(3,5-Dimethylpiperidin-1-yl)-6-oxo-6H-anthra[1,9-cd]isoxazol-5-yl)amino)benzoic acid]
uPAR immunostaining at the cell surface ([2]; MDA-MB-231): no change in the immunostaining pattern of uPAR
uPA staining at the cell surface ([2]; MDA-MB-231, compound added 30 min prior to immunostaining): significant concentration-dependent reduction of uPA staining
concentration-dependent inhibition of uPAR binding to uPAATF (ELISA) [1]: complete concentration-dependent inhibition
toxicity within the timeframe of the invasion experiment (MDA-MB-231 cells [3]; MDA-MB-231, 200 μM): minimal toxicity
toxicity within the timeframe of the invasion experiment (MDA-MB-231 cells [3]; MDA-MB-231, up to 100 μM): no toxicity
cytotoxicity in the migration assays (MDA-MB-231 cells [3]; same concentrations and incubation time as migration assays): Neither assay exhibited any cell cytotoxicity
inhibition of invasion (MDA-MB-231 cells [4]; MDA-MB-231): about 60%
number of cells able to invade through the membrane (MDA-MB-231 cells [4]): concentration-dependent reduction
effect on invasion of cells lacking uPAR [5]: no effect on invasion
effect on cell adhesion (MDA-MB-231 cells [6]; fibronectin-coated wells): no effect on cell adhesion
effect on cell adhesion (MDA-MB-231 cells [6]; vitronectin-coated wells): no effect on cell adhesion
effect on migration (wound healing) (MDA-MB-231 cells [7]): little effect on migration
concentration-dependent displacement of GFD-FAM (uPAR [8]; 0.78 μM to 100 μM): displace GFD-FAM in a concentration-dependent manner
change of polarization with increasing uPAR in the presence of GFD (uPAR [9]): no increase in the polarization was detected
effect on migration (Boyden chamber) (MDA-MB-231 cells [10]): blocked migration very weakly

IC50 [1]: 10 µM
activity in the ELISA at single concentration [1]: strong activity
concentration-dependent inhibition of uPAR binding to uPAATF (ELISA) [1]: concentration-dependent inhibition
IC50 [11]: 10 µM
SMILES: O=C(O)c1cccc(Nc2cc(N3CCCCCC3)c3noc4c3c2C(=O)c2ccccc2-4)c1 [IPR-803, 3-((3-(Azepan-1-yl)-6-oxo-6H-anthra[1,9-cd]isoxazol-5-yl)amino)benzoic acid]
effect on cell proliferation / cytotoxicity (MDA-MB-231 cells [3]; MDA-MB-231, increasing concentration): concentration dependent inhibition of MDA-MB-231 cell proliferation; also recorded: some cytotoxicity
number of cells able to invade through the membrane (MDA-MB-231 cells [4]): concentration-dependent reduction
IC50 estimated from SPR plots, compared with ELISA [11]: nearly identical to those observed in the ELISA
SPR response with increasing concentration of compound [11]: concentration-dependent decrease in the response

SMILES: CC1CC(C)CN(c2cc(NCCC(=O)O)c3c4c(onc24)-c2ccccc2C3=O)C1 (stereo not shown) [IPR-763]
activity in the ELISA at single concentration [1]: strong activity
IC50 [1, 12]: 20 µM
concentration-dependent inhibition of uPAR binding to uPAATF (ELISA) [1]: concentration-dependent inhibition
IC50 estimated from SPR plots, compared with ELISA [11]: nearly identical to those observed in the ELISA
SPR response with increasing concentration of compound [11]: concentration-dependent decrease in the response
